Columns and labels:
[1] = tested on: Cell membrane; experiment: Induction of outer membrane permeabilization in wild type Escherichia coli BW25113 assessed as increase in nitrocefin hydrolysis at 8 ug/ml in presence of CCCP by spectroscopic analysis; settings: dose 8 µg/ml
Summary of the method: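 Intact E. coli were treated with 10 μM CCCP to block nitrocefin efflux, then given compound, nothing, or polymyxin B as permeabilizer control. Nitrocefin was added, and hydrolysis by periplasmic β-lactamase was followed as the rise in absorbance at 490 nm. Duplicate experiments were run on different days.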

[2] = target: T1, Multidrug efflux pump subunit AcrB (Escherichia coli (strain K12)) (UniProt P31224); experiment: Inhibition of AcrB in multidrug-resistant Escherichia coli BW25113 assessed as potentiation of levofloxacin-induced antibacterial activity by measuring fold change in levofloxacin MIC at 128 ug/ml by checkerboard titration method relative to levofloxacin MIC; settings: dose 128.0 µg/ml
T1 sequence (whole entry): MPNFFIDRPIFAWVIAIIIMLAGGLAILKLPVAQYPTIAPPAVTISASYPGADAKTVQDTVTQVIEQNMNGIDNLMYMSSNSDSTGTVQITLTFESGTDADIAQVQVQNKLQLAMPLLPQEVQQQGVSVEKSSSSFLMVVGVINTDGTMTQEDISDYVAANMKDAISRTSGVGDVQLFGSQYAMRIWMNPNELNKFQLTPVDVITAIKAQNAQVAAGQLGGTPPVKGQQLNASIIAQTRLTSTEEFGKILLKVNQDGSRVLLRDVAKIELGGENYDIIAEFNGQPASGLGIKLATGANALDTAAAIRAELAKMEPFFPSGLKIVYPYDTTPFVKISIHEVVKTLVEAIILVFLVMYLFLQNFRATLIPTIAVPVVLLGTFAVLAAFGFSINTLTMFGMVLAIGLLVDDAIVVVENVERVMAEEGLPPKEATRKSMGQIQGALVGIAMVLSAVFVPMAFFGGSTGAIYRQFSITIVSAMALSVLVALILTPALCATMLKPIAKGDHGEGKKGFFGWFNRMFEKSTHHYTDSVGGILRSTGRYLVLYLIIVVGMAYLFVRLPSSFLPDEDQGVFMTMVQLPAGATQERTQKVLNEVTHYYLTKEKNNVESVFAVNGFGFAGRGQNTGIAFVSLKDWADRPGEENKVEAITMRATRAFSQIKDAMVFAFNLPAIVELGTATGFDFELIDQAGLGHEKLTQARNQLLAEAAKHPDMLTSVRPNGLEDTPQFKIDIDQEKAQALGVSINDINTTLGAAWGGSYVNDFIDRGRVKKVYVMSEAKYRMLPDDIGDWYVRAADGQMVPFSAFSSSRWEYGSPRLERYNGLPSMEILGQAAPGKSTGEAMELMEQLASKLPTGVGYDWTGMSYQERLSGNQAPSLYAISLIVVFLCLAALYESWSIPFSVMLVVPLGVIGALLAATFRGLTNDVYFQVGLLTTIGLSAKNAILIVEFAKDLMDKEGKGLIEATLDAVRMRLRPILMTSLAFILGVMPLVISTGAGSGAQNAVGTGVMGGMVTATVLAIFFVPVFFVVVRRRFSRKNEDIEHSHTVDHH

[3] = target: T1, Multidrug efflux pump subunit AcrB (Escherichia coli (strain K12)); experiment: Inhibition of AcrB in multidrug-resistant Escherichia coli BW25113 assessed as potentiation of erythromycin-induced antibacterial activity by measuring fold change in erythromycin MIC at 128 ug/ml by checkerboard titration method relative to erythromycin MIC; settings: dose 128.0 µg/ml

SMILES | Activity [1] | fold change (FC) [2] | fold change (FC) [3]
CC1CN(C(=O)c2cc3c(OCc4c(Cl)cccc4Cl)cccc3c3c2CCC(C)(C)O3)CC(C)O1 (stereo not drawn) | Not Active |  | 
Cc1ccc(COc2cccc3c4c(c(-c5nnco5)cc23)CCC(C)(C)O4)cc1 |  | < 16 | < 16

Reference: ChEMBL document CHEMBL4732114, “Design and structural optimization of novel 2H-benzo[h]chromene derivatives that target AcrB and reverse bacterial multidrug resistance” (Eur J Med Chem, 2021)
